In article PMC3423201 (Molecular cancer therapeutics, 2011):
Like-named read-outs stand apart in the source and are kept apart here. Each block holds one compound with its values, some of them ahead of it.

Tests used:
AMACR = molecular target: T1, AMACR (Homo sapiens, UniProt Q9UHK6); assay: Pre-incubation of AMACR with cysteine specific reagents, with or without ebselen; format: biochemical; conditions: 20 mM dithithreitol, 5 mM tributylphosphine, 15 mM iodoacetamide
T1 sequence (Q9UHK6 1-382): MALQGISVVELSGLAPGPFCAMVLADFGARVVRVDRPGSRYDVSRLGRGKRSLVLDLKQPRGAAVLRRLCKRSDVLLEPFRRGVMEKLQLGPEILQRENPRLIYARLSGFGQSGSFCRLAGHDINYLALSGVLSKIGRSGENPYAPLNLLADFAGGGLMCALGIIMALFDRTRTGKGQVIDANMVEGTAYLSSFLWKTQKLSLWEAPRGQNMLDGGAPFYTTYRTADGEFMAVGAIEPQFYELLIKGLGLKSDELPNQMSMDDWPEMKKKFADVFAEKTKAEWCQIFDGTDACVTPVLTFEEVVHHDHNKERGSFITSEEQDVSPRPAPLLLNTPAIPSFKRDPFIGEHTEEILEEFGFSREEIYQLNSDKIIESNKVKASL

AMACR-MBP [1] = molecular target: T2, AMACR-MBP (Homo sapiens, UniProt Q9UHK6); assay: High-throughput screen for AMACR inhibitors; format: biochemical; conditions: for inhibition at 100 µM: read-out: inhibition (decrease of fractional activity) in HTS
T2 sequence (Q9UHK6 1-382): T1 sequence (Q9UHK6 1-382)
Summary of the method: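 Recombinant AMACR-MBP was expressed in E. coli TB1, purified on a maltose column and dialysed into 100 mM Na/K/Pi pH 7.25. Enzyme (0.3 μM) was incubated with 100 μM test compound (1% DMSO) and 150 μM [2,3-3H]Pri-CoA (60 Ci/mol) in buffer with 0.125 mg/mL BSA for 30 min at 37°C. Reactions were acid-quenched, neutralised and passed through C18 SPE, and released 3H2O was scintillation-counted. Fractional activity was calculated against each row's no-inhibitor control after no-enzyme background subtraction; <0.8 was flagged as a hit.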

AMACR-MBP [2] = molecular target: T2, AMACR-MBP; assay: Kitz-Wilson analysis of time-dependent inactivation; format: biochemical; conditions: for KI (inactivation): 37°C, Kitz-Wilson transformation
Summary of the method: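 Inactivation mixtures at 37°C contained test compound at a series of concentrations and 5 μM AMACR-MBP, started with enzyme. At timed points from zero, 2 μL was diluted 50-fold into buffer with 150 μM [2,3-3H]Pri-CoA (100 nM final enzyme) and reacted for 30 min, then SPE/scintillation. Activity remaining was expressed versus time-matched no-inhibitor controls. T1/2 was regressed against 1/[I], giving kinact = ln2/y-intercept and KI(inact) = −1/x-intercept.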

WPMY1 = assay: In-vitro LD50, alamarBlue viability, WPMY1; format: cell-based, human; conditions: WPMY1, 48 hours
Summary of the method: (§1)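 Cells were plated at 10,000 per well in triplicate and allowed to attach overnight. Medium was replaced with test compound (0–500 μM or 0–400 μM depending on compound) for 48 h. Cells were then incubated with alamarBlue for 4 h and fluorescence read at 544 ex/590 em. After media-only background subtraction, viability was expressed as a percent of the vehicle control. LD50 came from a 4-parameter variable-slope fit with the bottom constrained to zero.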

PC3 = assay: In-vitro LD50, alamarBlue viability, PC3; format: cell-based, human; conditions: PC3, 48 hours
Summary of the method: as §1

LAPC4 = assay: In-vitro LD50, alamarBlue viability, LAPC4; format: cell-based, human; conditions: LAPC4, 48 hours
Summary of the method: as §1

LNCaP = assay: In-vitro LD50, alamarBlue viability, LNCaP; format: cell-based, human; conditions: 48 hours
Summary of the method: as §1

Mode of cell death = format: cell-based; conditions: Supplementary Figure S7
AMACR-MBP [3] = molecular target: T2, AMACR-MBP; assay: Kinetic parameters; format: biochemical; conditions: 0.3 μM AMACR-MBP, 37°C, ± SEM
Summary of the method: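 Reactions of 185 μL held 0.3 μM AMACR-MBP in Na/K/Pi pH 7.25 with BSA at 37°C. [2,3-3H]Pri-CoA was used at 1–400 μM (twelve levels), all at 60 Ci/mol, and reactions were started with enzyme. Aliquots of 20 μL were taken at 0–900 s and quenched in 2 M HCl, with no-enzyme backgrounds at each time point. Aliquots were processed by SPE/scintillation, DPM were converted to rates, and rates were fitted directly to Michaelis-Menten.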

AMACR-MBP [4] = molecular target: T2, AMACR-MBP; assay: AMACR inhibitor IC50 determination; format: biochemical
Summary of the method: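 Run as the plate screen (0.3 μM AMACR-MBP, 100 μM [2,3-3H]Pri-CoA, SPE and scintillation read-out), adding enzyme last. Test compound was dosed at 1–1000 μM, extended to 1–750 nM for selected compounds, from 100% DMSO stocks, giving 2–6% DMSO, in triplicate. Fractional activity was fitted by 3-parameter log(inhibitor)-response regression.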

[5] = system: prostate cancer cell lines (LAPC4/LNCaP/PC3) compared to WPMY1; format: cell-based, human; conditions: highest vs lowest AMACR expressor
Summary of the method: as §1

AMACR-MBP [6] = molecular target: T2, AMACR-MBP; assay: Effect of pre-incubation time on ebselen inhibition; format: biochemical
[7] = neuroprotective doses, 300 mg/day, oral; ref [44], [46]; cited from earlier work

- effect of pre-incubation with cysteine specific reagent on AMACR-MBP activity (AMACR): does not abrogate AMACR-MBP activity
SMILES: O[C@@H](CS)[C@@H](O)CS (racemic) [DTT, dithithreitol]

- inhibition at 100 µM (AMACR-MBP [1]): ≥ 20%
SMILES: Nc1c(/N=N/c2ccc(-c3ccc(/N=N/c4cc(S(=O)(=O)O)c5ccccc5c4N)cc3)cc2)cc(S(=O)(=O)O)c2ccccc12 [Congo Red, congo red]

SMILES: Cc1cc(O)c(-c2cc(O)c(C)cc2O)cc1O [DMPMB, 2-(2,5-dihydroxy-4-methylphenyl)-5-methyl benzene-1,4-diol]
- mode of inhibition (AMACR-MBP [2]): irreversible inactivators
- KI (inactivation) (AMACR-MBP [2]): 24.3 µM
- LD50 (WPMY1): 117.6 ± 1.011 µM
- LD50 (PC3): 101.1 ± 1.034 µM
- LD50 (LAPC4): 58.78 ± 1.058 µM
- LD50 (LNCaP): 116.9 ± 1.033 µM
- type of cell death induced (Mode of cell death): necrotic cell death

SMILES: NC(=O)CI [IAA, iodoacetamide]
- effect of pre-incubation with cysteine specific reagent on AMACR-MBP activity (AMACR): does not abrogate AMACR-MBP activity

- mode of inhibition (AMACR-MBP [2]): covalent inactivators
SMILES: CSc1nc(=S)c2[nH]c(=S)[nH]c2[nH]1 [MSDTP, 2-methylsulfanyl-7,9-dihydro-3H-purine-6,8-dithione]

SMILES: CCCCP(CCCC)CCCC [TBP, tributylphosphine]
- effect of pre-incubation with cysteine specific reagent on AMACR-MBP activity (AMACR): does not abrogate AMACR-MBP activity

- Km (AMACR-MBP [3]): 85.6 ± 17.1 µM
SMILES: CC(C)CCCC(C)CCCC(C)CCCC(C)C(=O)SCCNC(=O)CCNC(=O)[C@H](O)C(C)(C)COP(=O)(O)OP(=O)(O)OC[C@H]1O[C@@H](n2cnc3c(N)ncnc32)[C@H](O)[C@@H]1OP(=O)(O)O (some centres unmarked) [[2,3-^3H] Pri-CoA, [2,3-^3H] pristanoyl coenzyme A]

- Vmax (AMACR-MBP [3]): 294.9 ± 21.10 pmol/min
SMILES: [3H]C(CCC(C)CCCC(C)CCCC(C)C)C([3H])(C)C(=O)SCCNC(=O)CCNC(=O)[C@H](O)C(C)(C)COP(=O)(O)OP(=O)(O)OC[C@H]1O[C@@H](n2cnc3c(N)ncnc32)[C@H](O)[C@@H]1OP(=O)(O)O (some centres unmarked) [[2,3-^3H] Pri-CoA, [2,3-^3H] pristanoyl coenzyme A]

SMILES: O=C1c2ccccc2[Se](=O)N1c1ccccc1 (centres unmarked) [ebselen oxide]
- IC50 (AMACR-MBP [4]; 100 μM [2,3-3H]Pri-CoA, 0.3 μM AMACR-MBP, enzyme initiated): 0.8 µM

SMILES: O=c1c2ccccc2[se]n1-c1ccccc1 [ebselen]
- inhibition at 100 µM (AMACR-MBP [1]): ≥ 20%
- IC50 (AMACR-MBP [4]): 2.79 µM
- mode of inhibition (AMACR-MBP [2]): irreversible inactivators
- KI (inactivation) (AMACR-MBP [2]): 24 µM
- LD50 (WPMY1): 467.1 ± 1.017 µM
- LD50 (PC3): 332.3 ± 1.015 µM
- LD50 (LAPC4): 98.43 ± 1.038 µM
- LD50 (LNCaP): 71.96 ± 1.106 µM
- difference in LD50 between LNCaP and WPMY1 [5]: 5 fold
- type of cell death induced (Mode of cell death): necrotic cell death
- fractional activity of AMACR-MBP (AMACR-MBP [6]; no pre-incubation (enzyme initiated)): ~ 50%
- fractional activity of AMACR-MBP (AMACR-MBP [6]; pre-incubation time of ≥ 5 minutes (substrate initiated)): just above background
- tolerability in clinical trials [7]: well tolerated

SMILES: O=C1c2c(O)ccc(O)c2C(=O)c2c(NCCNCCO)ccc(NCCNCCO)c21 [mitoxantrone]
- inhibition of AMACR-MBP detected in library screen (AMACR-MBP [1]; 100 μM, both JHDL and NCI/DTP libraries): inhibition of AMACR-MBP
